The target in test [1] is 6P chaperone complex (Hsp90, Hsp70, Hop, BAG1, Aha1 & Hsp40) refolding of FLuc (Homo sapiens, UniProt O95433+P08238+P0DMV8). The test is described as follows: In vitro refolding of heat-denatured firefly luciferase by 6P chaperone complex. The format is biochemical. To be noted: 15 μM.
The subject of test [2] is androgen receptor (AR). The test can be described thus: AR-mediated transcription assay in MDA-kb2 cells. The test is classed as cell-based, human. The conditions noted are these: 0.2 nM DHT, 20 h. In short, it runs like this: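 MDA-kb2 cells carrying a stable androgen/glucocorticoid-responsive firefly luciferase reporter were seeded at 20,000 cells/well in Leibovitz's L-15 with 10% charcoal-stripped FBS (0% CO2) and grown to 80% confluence. Cells were co-treated with DHT and graded test compound for 20 h, lysed in Bright-Glo reagent for 4 min at room temperature, and luminescence was read.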

In test [3] the target is Aha1-stimulated Hsp90 (ASH) ATPase activity (Homo sapiens, UniProt O95433+P08238). The test is described as follows: Aha1-stimulated Hsp90. The test is classed as biochemical.
Chain of Aha1-stimulated Hsp90 (ASH) ATPase activity (O95433 whole entry): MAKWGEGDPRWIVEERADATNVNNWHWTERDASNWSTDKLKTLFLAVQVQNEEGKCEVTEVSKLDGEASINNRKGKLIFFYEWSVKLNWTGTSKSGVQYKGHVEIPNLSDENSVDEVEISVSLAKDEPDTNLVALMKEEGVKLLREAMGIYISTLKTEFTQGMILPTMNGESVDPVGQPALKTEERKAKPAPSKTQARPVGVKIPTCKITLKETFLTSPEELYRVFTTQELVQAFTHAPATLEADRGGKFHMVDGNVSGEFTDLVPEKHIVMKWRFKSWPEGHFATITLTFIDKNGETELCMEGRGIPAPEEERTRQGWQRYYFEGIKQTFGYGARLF
Chain of Aha1-stimulated Hsp90 (ASH) ATPase activity (P08238 whole entry): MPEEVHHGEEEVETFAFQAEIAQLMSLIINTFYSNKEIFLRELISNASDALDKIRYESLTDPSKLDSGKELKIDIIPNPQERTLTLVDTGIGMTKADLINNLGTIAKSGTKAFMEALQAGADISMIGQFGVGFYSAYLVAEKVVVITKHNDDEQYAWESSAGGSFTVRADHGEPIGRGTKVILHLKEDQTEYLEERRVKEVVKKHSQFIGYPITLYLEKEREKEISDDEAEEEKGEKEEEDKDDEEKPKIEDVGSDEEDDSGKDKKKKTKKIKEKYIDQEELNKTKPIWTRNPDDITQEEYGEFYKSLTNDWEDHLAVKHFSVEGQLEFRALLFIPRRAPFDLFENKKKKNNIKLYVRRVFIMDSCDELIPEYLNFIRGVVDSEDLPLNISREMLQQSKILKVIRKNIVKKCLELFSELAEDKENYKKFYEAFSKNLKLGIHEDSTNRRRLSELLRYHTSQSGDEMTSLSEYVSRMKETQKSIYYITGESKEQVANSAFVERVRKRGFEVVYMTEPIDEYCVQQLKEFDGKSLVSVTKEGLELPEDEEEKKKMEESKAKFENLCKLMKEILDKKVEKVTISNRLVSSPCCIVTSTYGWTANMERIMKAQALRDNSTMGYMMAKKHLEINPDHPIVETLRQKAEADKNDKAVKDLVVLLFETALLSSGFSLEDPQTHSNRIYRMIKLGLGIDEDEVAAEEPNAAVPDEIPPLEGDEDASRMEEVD
In test [4] the target is human Hsp90β (human, UniProt P08238 1-724). The test can be described thus: other fluorescence titration.
Chain of human Hsp90β (P08238 whole entry): as above

Chain of 6P chaperone complex (Hsp90, Hsp70, Hop, BAG1, Aha1 & Hsp40) refolding of FLuc (O95433 whole entry): as the sequence (O95433 whole entry) above
Chain of 6P chaperone complex (Hsp90, Hsp70, Hop, BAG1, Aha1 & Hsp40) refolding of FLuc (P08238 whole entry): as the sequence (P08238 whole entry) above
Chain of 6P chaperone complex (Hsp90, Hsp70, Hop, BAG1, Aha1 & Hsp40) refolding of FLuc (P0DMV8 whole entry): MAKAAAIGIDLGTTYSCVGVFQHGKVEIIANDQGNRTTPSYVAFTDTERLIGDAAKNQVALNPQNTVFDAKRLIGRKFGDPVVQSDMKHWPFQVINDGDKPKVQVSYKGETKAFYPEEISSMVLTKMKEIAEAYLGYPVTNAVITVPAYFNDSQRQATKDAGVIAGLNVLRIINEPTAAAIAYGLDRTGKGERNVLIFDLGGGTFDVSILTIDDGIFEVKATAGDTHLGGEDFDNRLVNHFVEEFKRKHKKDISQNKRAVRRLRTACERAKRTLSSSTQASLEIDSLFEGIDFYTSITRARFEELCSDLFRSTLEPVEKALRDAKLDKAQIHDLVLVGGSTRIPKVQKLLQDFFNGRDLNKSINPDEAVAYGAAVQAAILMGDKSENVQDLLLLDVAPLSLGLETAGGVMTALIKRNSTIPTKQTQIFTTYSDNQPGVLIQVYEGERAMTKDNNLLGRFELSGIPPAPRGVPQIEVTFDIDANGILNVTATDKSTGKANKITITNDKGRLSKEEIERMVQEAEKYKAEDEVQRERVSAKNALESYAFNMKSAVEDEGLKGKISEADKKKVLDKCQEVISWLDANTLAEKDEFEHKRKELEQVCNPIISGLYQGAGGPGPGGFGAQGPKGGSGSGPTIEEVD

With `CCn1c(=O)/c(=C2\Sc3cc(Cl)ccc3N2C)s/c1=C\c1scc[n+]1Cc1ccccc1.[Cl-]` [JG98], in test [1], the “effect on FLuc refolding” value is on record as “completely block”.
As for `O=C(Nc1cccc(Cl)c1Cl)C1CCCCC1` [MJC13], the “IC50 of AR-dependent luciferase expression” value in test [2] is given as “similar”.
Regarding `C=CCNC1=C2C[C@@H](C)C[C@H](OC)[C@H](O)[C@@H](C)/C=C(\C)[C@H](OC(N)=O)[C@@H](OC)/C=C\C=C(/C)C(=O)NC(=CC1=O)C2=O` [17-AAG], the “IC50 of AR-dependent luciferase expression” value in test [2] is recorded as “better than that of the Hsp90i 17-AAG”.
Take `COC1=C2C[C@@H](C)C[C@H](OC)[C@H](O)[C@@H](C)/C=C(\C)[C@H](OC(N)=O)[C@@H](OC)/C=C\C=C(/C)C(=O)NC(=CC1=O)C2=O` [GA, geldanamycin]: the “activity in ASH assay (screen)” value in test [3] was “failed to completely inhibit the ASH activity”. For the same molecule, the “reduction in FLuc refolding” value in test [1] was found to be 25%.

B1: acrylodan-labeled CTD of Aha1 (domain or fragment, human, UniProt O95433 164-338, looked up)
chain: ILPTMNGESVDPVGQPALKTEERKAKPAPSKTQARPVGVKIPTCKITLKETFLTSPEELYRVFTTQELVQAFTHAPATLEADRGGKFHMVDGNVSGEFTDLVPEKHIVMKWRFKSWPEGHFATITLTFIDKNGETELCMEGRGIPAPEEERTRQGWQRYYFEGIKQTFGYGARLF
modifications: acrylodan on cysteine residues
As for B1, the binding result in test [4] was “binds”.

The values above are taken from article PMC7144688 (Cell chemical biology, 2020).
